Test results from ChEMBL document CHEMBL2021780, “Antineoplastic agents. 548. Synthesis of iodo- and diiodocombstatin phosphate prodrugs” (J Nat Prod, 2012).
Values after ≈ are worked out from the molar mass of the structure shown. Active and inactive are the calls of the source. The rule behind the calls is not given here.

Legend:
HUVEC [1] = test: Antiangiogenic activity in HUVEC assessed as cell growth at 0.00001 ug/ml after 24 hrs by sulforhodamine B assay relative to control; type: functional; conditions: Homo sapiens, read-out: Activity
DU-145 = test: Growth inhibition of human DU145 cells after 48 hrs by sulforhodamine B assay; type: functional; conditions: DU-145, 48 h
How it was run: (§1)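 NCI sulforhodamine B assay. Cells were seeded in 5% FBS/RPMI-1640 and incubated 24 h. Serial compound dilutions were then added for 48 h. Cells were fixed with trichloroacetic acid, stained with SRB and read by microplate reader. GI50 is the concentration giving 50% reduction in net protein increase, calculated from optical density data.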

HUVEC [2] = test: Antiangiogenic activity in HUVEC assessed as cell growth at 0.01 ug/ml after 24 hrs by sulforhodamine B assay relative to control; type: functional, Homo sapiens; conditions: Homo sapiens, HUVEC, 24 h; read-out: Activity
[3] = Displacement of [3H]colchicine from tubulin at 10 uM after 10 mins
How it was run: (§2)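 [³H]colchicine binding: 1.0 μM tubulin with 5.0 μM [³H]colchicine and compound, incubated 10 min at 37 °C. The tubulin–colchicine complex was separated from unbound label by retention on DEAE-cellulose filters. Result is inhibition of radiolabel binding.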

HUVEC [4] = test: Antiangiogenic activity in HUVEC assessed as reduction of number of junctions at 0.001 ug/ml after 24 hrs by matrigel assay relative to control; type: functional; conditions: Homo sapiens
How it was run: (§3)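 Commercial HUVECs grown in EGM-2 were seeded at 2 × 10⁵ cells/mL onto Matrigel, which had been polymerized 15 min at rt and then 30 min at 37 °C, per NCI DTP protocol. Compound was added and cells were incubated 24 h, then imaged by inverted microscopy. Cord length and junction number were scored against untreated control on a scale from − (none) to +++ (same as control), with ++ = 50% of control.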

Cryptococcus neoformans = test: Antifungal activity against Cryptococcus neoformans ATCC 90112 by broth microdilution method
Micrococcus luteus = test: Antibacterial activity against Micrococcus luteus Presque Isle 456 by broth microdilution method; type: functional
How it was run: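 Broth microdilution per NCCLS bacterial (M7-A5) and yeast standards. Compounds were reconstituted in sterile DMSO and diluted in the appropriate medium just before testing. MIC is the lowest concentration giving complete inhibition of visible growth (optically clear). Assays were repeated on separate days.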

P388 = test: Growth inhibition of mouse P388 cells after 48 hrs by Z1 Beckman/Coulter particle counter analysis; type: functional; conditions: P388, 48 h, read-out: ED50 (the source's name)
How it was run: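 Mouse P388 leukemia cells were incubated 24 h in 10% horse serum/Fisher medium, then exposed 48 h to serial compound dilutions. ED50 was calculated from cell counts on a Coulter Z1 particle counter.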

KM-20L2 = test: Growth inhibition of human KM20L2 cells after 48 hrs by sulforhodamine B assay; type: functional; conditions: KM-20L2, 48 h; how it was run: as §1
HUVEC [5] = test: Antiangiogenic activity in HUVEC assessed as cell growth at 0.0001 ug/ml after 24 hrs by sulforhodamine B assay relative to control; type: functional, Homo sapiens; conditions: Homo sapiens, HUVEC, 24 h; read-out: Activity
[6] = Displacement of [3H]colchicine from tubulin at 1 uM after 10 mins; how it was run: as §2
HUVEC [7] = test: Antiangiogenic activity in HUVEC assessed as reduction of cord length at 0.001 ug/ml after 24 hrs by matrigel assay relative to control; type: functional; conditions: Homo sapiens; how it was run: as §3
HUVEC [8] = test: Antiangiogenic activity in HUVEC assessed as reduction of number of junctions at 0.01 ug/ml after 24 hrs by matrigel assay relative to control; type: functional; conditions: Homo sapiens; how it was run: as §3
HUVEC [9] = test: Antiangiogenic activity in HUVEC assessed as reduction of cord length at 0.01 ug/ml after 24 hrs by matrigel assay relative to control; type: functional; conditions: Homo sapiens; how it was run: as §3
[10] = Growth inhibition of human KAT4 cells after 48 hrs by sulforhodamine B assay; type: functional; conditions: KAT-4, 48 h
HUVEC [11] = test: Antiangiogenic activity in HUVEC assessed as reduction of number of junctions at 0.0001 ug/ml after 24 hrs by matrigel assay relative to control; type: functional, Homo sapiens; parameters: scale not given: the % may be the effect or the level left
How it was run: (§4)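 Matrigel was polymerised in wells (15 min rt, then 30 min 37 °C). HUVECs (2 × 10⁵ cells/mL) were added with compound and incubated 24 h, then imaged by inverted microscope. Cord length and junction number were scored semi-quantitatively versus untreated control (− none to +++ same as control).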

BXPC-3 = test: Growth inhibition of human BxPC3 cells after 48 hrs by sulforhodamine B assay; type: functional; conditions: BXPC-3, 48 h; how it was run: as §1
HUVEC [12] = test: Antiangiogenic activity in HUVEC assessed as cell growth at 0.001 ug/ml after 24 hrs by sulforhodamine B assay relative to control; type: functional, Homo sapiens; conditions: Homo sapiens, HUVEC, 24 h; read-out: Activity
SF-268 = test: Growth inhibition of human SF268 cells after 48 hrs by sulforhodamine B assay; type: functional; conditions: SF-268, 48 h; how it was run: as §1
SW-1736 = test: Growth inhibition of human SW1736 cells after 48 hrs by sulforhodamine B assay; type: functional; conditions: SW-1736, 48 h
HUVEC [13] = test: Antiangiogenic activity in HUVEC assessed as cell growth inhibition after 48 hrs by sulforhodamine B assay; type: functional, cell-based; conditions: Homo sapiens
How it was run: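 HUVECs were grown in EGM-2 medium and tested with the standard SRB growth assay following NCI Developmental Therapeutics Program Matrigel antiangiogenesis protocols. IC50 (concentration causing 50% inhibition) was calculated from plotted data.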

[14] = Inhibition of purified tubulin assembly after 20 mins
How it was run: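 Purified tubulin at 10 μM in 0.8 M monosodium glutamate (pH 6.6), 0.4 mM GTP and 4% (v/v) DMSO, with varying compound concentrations. Extent of assembly was measured after 20 min at 30 °C.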

MCF7 = test: Growth inhibition of human MCF7 cells after 48 hrs by sulforhodamine B assay; type: functional; conditions: MCF7, 48 h; how it was run: as §1
NCI-H460 = test: Growth inhibition of human NCI-H460 cells after 48 hrs by sulforhodamine B assay; type: functional; conditions: NCI-H460, 48 h; how it was run: as §1
HUVEC [15] = test: Antiangiogenic activity in HUVEC assessed as reduction of cord length at 0.0001 ug/ml after 24 hrs by matrigel assay relative to control; type: functional, Homo sapiens; parameters: scale not given: the % may be the effect or the level left; how it was run: as §4

SMILES: COc1ccc(/C=C\c2cc(I)c(OC)c(OC)c2)cc1O [IODOCOMBSTATIN]
- growth at 10 pg/mL (HUVEC [1]): 90%
- GI50 (DU-145): 0.18 ng/mL (≈ 0.437 nM)
- growth at 0.01 µg/mL (HUVEC [2]): 14%
- inhibition [3]: 100%
- Activity (HUVEC [4]): Active
- MIC (Cryptococcus neoformans): 64000 ng/mL (≈ 155000 nM)
- MIC (Micrococcus luteus): 2000 ng/mL (≈ 4850 nM)
- EC50 (P388): 2 ng/mL (≈ 4.85 nM)
- GI50 (KM-20L2): 328 ng/mL (≈ 796 nM)
- growth at 0.0001 µg/mL (HUVEC [5]): 18%
- inhibition [6]: 78%
- Activity (HUVEC [7]): Active
- Activity (HUVEC [8]): Active
- Activity (HUVEC [9]): Active
- GI50 [10]: 89 ng/mL (≈ 216 nM)
- Activity (HUVEC [11]): 75%
- GI50 (BXPC-3): 48 ng/mL (≈ 116 nM)
- growth at 0.001 µg/mL (HUVEC [12]): 14%
- GI50 (SF-268): 0.18 ng/mL (≈ 0.437 nM)
- GI50 (SW-1736): 2200 ng/mL (≈ 5340 nM)
- IC50 (HUVEC [13]): 0.04 ng/mL (≈ 0.097 nM)
- IC50 [14]: 2500 nM
- GI50 (MCF7): 0.22 ng/mL (≈ 0.534 nM)
- GI50 (NCI-H460): 0.29 ng/mL (≈ 0.704 nM)
- Activity (HUVEC [15]): 75%
